From PubChem
TWEAK Fn14 block – inhibitors of TWEAK-Fn14 interaction signaling. actives 2% (n = 360,000). TWEAK-stimulated Fn14 reporter cells, luciferase luminescence, 8 h. inhibition, % at 10 µM; in the data active = inhibition above about 50%
FN deposition inh – fibronectin deposition inhibition; actives 0.086% (n = 350,000); inhibition, % at 12.6 µM; AID 743247; AH1F fibroblasts, Alexa488-fibronectin deposition fluorescence, overnight;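 active = mean inhibition across replicates of 30% or more, regardless of how many single replicates reach that level; inconclusive = mean under 30% yet at least half of replicates reach 30%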;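 also: positive control wells lacked labelled fibronectin entirely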
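Material – AH1F fibroblast monolayer, labelled fibronectin deposition · Reagent – labelled fibronectin 24 nM · Timing – 1 h adhesion, overnight exposure · Measured by – fluorescence at 485 nm excitation, 525 nm emission · Read-out – inhibition of fibronectin deposition signal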
TROY NFkB inh – inhibitors of TROY-dependent NF-kB signaling | Q293 LMP1-TROYcd NF-kB luciferase reporter, 4 h | inhibition, % at 10 µM | actives 0.98% (n = 360,000);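 active = compounds whose plate-normalised and pattern-corrected inhibition of the luciferase reporter signal at the single screening dose is 50% or more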
LGR2 antag – Drosophila LGR2 receptor signaling inhibition | HEK293 LGR2, CRE-luciferase, bursicon-stimulated, 4 h | AID 720647 | inhibition, % at 9.99 µM | actives 0.35% (n = 380,000);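 active = drop in luminescence signal, shown as inhibition above about 50% in the replicate tests, limit read from the data, passing the limit was not always enough; inconclusive = probably only some replicates passing the limit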;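 also: agonist challenge used bursicon conditioned medium at about half maximal strength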
XiGFP reactiv – activators of X-chromosome reactivation in mouse fibroblasts; XiGFP mouse fibroblasts, % GFP-positive cells imaging, 3 d; cells co-treated with 5-aza-dC sensitizer; scaled so ellipticine positive control = 100%; activation, % at 7.58 µM; actives 0.055% (n = 360,000);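 active = mean normalized replicate activation at least 10% and every replicate at or above 10%; inconclusive = only one of the two criteria met; inactive = mean below 10% and not all replicates reach 10%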;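 also: 0% = median of on-plate neutral control wells and 100% = ellipticine 6 µM median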
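assay system = SV40-immortalized XiGFP fibroblast cells, line 68-5-11 | buffer or medium = DMEM plus 5-aza-dC sensitizer | doses = single-point pinned compound dosing | times = 3-day compound exposure, then 15 min fixation at room temperature | benchmarks = positive control ellipticine, 6 µM final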
EWS-Fli inh – EWS/Fli transcriptional activity inhibition; A673 NR0B1-luciferase reporter, viability-normalised; inhibition, % at 12.6 µM; actives 0.67% (n = 350,000); AID 651661;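 active = mean inhibition of at least 50% after viability correction, with every replicate also passing that limit; inconclusive = mean reaches 50% but only one of two replicates passes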;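 also: firefly luciferase signal divided by Alamar Blue viability fluorescence both relative to DMSO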
* = called active by the depositor; ! = not active in a repeat. Only some compounds are listed: those with a hit (about 2.3% of all), similar ones and a draw of the others.

Screening OC1(c2cccc(C(F)(F)F)c2)CCN(c2ncnc3c2[nH]c2ccccc23)CC1 returned TWEAK Fn14 block 57.7* and TROY NFkB inh 53.1*.
For CC(=O)O[C@H]1C(=O)[C@]2(C)[C@H]([C@H](OC(=O)c3ccccc3)[C@]3(O)C[C@H](OC(=O)[C@H](O)[C@@H](NC(=O)c4ccccc4)c4ccccc4)C(C)=C1C3(C)C)[C@]1(OC(C)=O)CO[C@@H]1C[C@@H]2O the results were TWEAK Fn14 block 16.7, FN deposition inh 23.8, TROY NFkB inh 14.2, LGR2 antag 3.5, XiGFP reactiv 0.5 and EWS-Fli inh 61.2*.
For C[C@H](NC(=O)C[C@@H]1CC[C@H]2[C@@H](COC[C@H](O)CN2C(=O)Nc2cccc(Cl)c2)O1)c1ccccc1 the results were FN deposition inh -13.3, LGR2 antag -19.8, XiGFP reactiv 0.3 and EWS-Fli inh -8.5.
O=C(N/N=C/c1ccc([N+](=O)[O-])s1)c1ccccc1 was read as TWEAK Fn14 block -11.7, TROY NFkB inh -24.6, LGR2 antag 15.8, XiGFP reactiv 0.0 and EWS-Fli inh 63.5*.
For O=C(CCl)N=c1sccn1Cc1cccc2ccccc12 the results were TWEAK Fn14 block 48.0, FN deposition inh -4.6, TROY NFkB inh -12.5, LGR2 antag 1.7, XiGFP reactiv 0.0 and EWS-Fli inh 34.4.
Screening O=C(O)Cc1cn(-c2ccccc2)nc1-c1ccccc1 returned TWEAK Fn14 block -4.6, FN deposition inh -2.0, TROY NFkB inh 0.5, LGR2 antag -2.3, XiGFP reactiv -0.1 and EWS-Fli inh 1.2.
Screening COc1ccc(NC(=O)Nc2ccc3c(c2)C(=O)N([C@@H](C)CO)C[C@@H](C)[C@H](CN(C)Cc2ccccc2)O3)cc1 returned LGR2 antag -17.3, XiGFP reactiv 0.0 and EWS-Fli inh 0.7.
Screening O=C(C[C@H]1CC[C@H](NC(=O)c2ccc3c(c2)OCO3)[C@@H](CO)O1)NCc1ccc(Cl)cc1 returned LGR2 antag 0.4, XiGFP reactiv -0.2 and EWS-Fli inh -24.9.
`NC(=O)COC(=O)CCCSc1nc2ccccc2s1` gave TWEAK Fn14 block 54.0*, FN deposition inh 10.9, TROY NFkB inh 44.2, LGR2 antag 3.8, XiGFP reactiv -0.1 and EWS-Fli inh 11.6.
For Cc1ccc(NN=C2c3ccccc3-c3ccccc32)cc1 the results were TWEAK Fn14 block 39.6, FN deposition inh 26.0, TROY NFkB inh 51.6*, LGR2 antag -44.1 and XiGFP reactiv 0.2.
`CC(C)NC(=O)N(C)C[C@H]1Oc2cc(C#C[C@H](C)O)ccc2S(=O)(=O)N([C@H](C)CO)C[C@H]1C` gave FN deposition inh -4.3, LGR2 antag -0.5, XiGFP reactiv -1.3 and EWS-Fli inh -1.1.
C=CS(=O)(=O)N(Cc1ccccc1Br)[C@H](CO)Cc1ccccc1 was read as TWEAK Fn14 block 50.7*, FN deposition inh 7.7, TROY NFkB inh 14.0, LGR2 antag 24.4, XiGFP reactiv 0.2 and EWS-Fli inh -7.4.
For Cc1noc(C)c1NC(=O)Nc1ccc2c(c1)C(=O)N([C@H](C)CO)C[C@H](C)[C@H](CN(C)C(=O)Nc1cccc3ccccc13)OCCCC[C@H](C)O2 the results were FN deposition inh -3.6, LGR2 antag -0.2, XiGFP reactiv 0.4 and EWS-Fli inh -2.7.
`Cc1cccc(Nc2nc(N)c([N+](=O)[O-])c(N3CCCC(C)C3)n2)c1` (stereo unspecified) gave TWEAK Fn14 block 64.1*, FN deposition inh 8.5, TROY NFkB inh 36.0, LGR2 antag 4.4 and XiGFP reactiv 0.1.
COc1ccc(-c2nc3ccccc3s2)cc1O was read as TWEAK Fn14 block 98.8*, FN deposition inh -1.6 and TROY NFkB inh 68.0*.
For COc1ccc(S(=O)(=O)Nc2ccc3c(c2)C(=O)N([C@@H](C)CO)C[C@H](C)[C@@H](CN(C)Cc2ccccc2)OCCCC[C@H](C)O3)cc1 the results were FN deposition inh 0.3, LGR2 antag -5.3, XiGFP reactiv 0.2 and EWS-Fli inh 17.2.
C[C@@H]1CN([C@@H](C)CO)S(=O)(=O)c2ccc(-c3cccc(C#N)c3)cc2O[C@H]1CN(C)Cc1cccc(F)c1 was read as FN deposition inh -2.8, LGR2 antag 27.8, XiGFP reactiv -0.5 and EWS-Fli inh 25.2.
`O=C(NCC[C@H]1CC[C@H](NC(=O)C2CCCC2)[C@@H](CO)O1)c1ccc(F)cc1` gave LGR2 antag 2.8, XiGFP reactiv 0.0 and EWS-Fli inh 4.1.
Cc1cc(NC(=O)CCN2C(=O)/C(=C/c3ccccc3Cl)SC2=S)no1 was read as TWEAK Fn14 block -27.5, FN deposition inh -1.0, TROY NFkB inh 2.4, LGR2 antag 5.2, XiGFP reactiv -0.1 and EWS-Fli inh -5.0.
For COc1ccc([N+](=O)[O-])cc1NS(=O)(=O)c1ccc(C(=O)N2CCCC2)cc1 the results were TWEAK Fn14 block 6.2, FN deposition inh 34.3*, TROY NFkB inh 6.3, LGR2 antag -1.0, XiGFP reactiv 0.0 and EWS-Fli inh -3.4.
`CCC(C)(C)C1CCc2c(sc(NC(=O)c3ccccc3C(=O)O)c2C#N)C1` (stereo unspecified) gave TWEAK Fn14 block 9.0, FN deposition inh 0.5, TROY NFkB inh 71.7*, XiGFP reactiv 0.1 and EWS-Fli inh -6.3.
For C[C@H]1CN([C@@H](C)CO)C(=O)c2cc(NC(=O)CCC(F)(F)F)ccc2O[C@H]1CN(C)S(=O)(=O)c1cn(C)cn1 the results were LGR2 antag -7.6, XiGFP reactiv 0.0 and EWS-Fli inh 4.7.
Nc1nc(Sc2c([N+](=O)[O-])cc(C(F)(F)F)cc2[N+](=O)[O-])n[nH]1 was read as TWEAK Fn14 block 4.2, FN deposition inh 8.6, TROY NFkB inh 11.5, LGR2 antag -8.4, XiGFP reactiv 0.0 and EWS-Fli inh 55.3*.
COc1cccc(S(=O)(=O)N2C[C@@H]3N[C@H](C2)C3c2ccc(-c3cccc(C)c3)cc2)c1 (stereo partly specified) was read as FN deposition inh -8.1, LGR2 antag 0.9, XiGFP reactiv 0.1 and EWS-Fli inh 54.6*!.
For O=C(Nc1ccc(Oc2ccccc2)cc1)c1ccc2sc([C@H]3C[C@H](O)[C@@H](CO)O3)nc2c1 the results were TWEAK Fn14 block 95.4*, FN deposition inh -8.5, TROY NFkB inh 51.7*, LGR2 antag 25.0, XiGFP reactiv 0.4 and EWS-Fli inh -5.8.
Screening C[C@@H]1CN([C@@H](C)CO)C(=O)Cc2cc(NC(=O)CCCCCC(=O)Nc3ccccc3N)ccc2O[C@@H]1CN(C)Cc1ccc(-c2ccccc2)cc1 returned XiGFP reactiv -0.1 and EWS-Fli inh 13.8.
Screening CC(C)(C)OC(=O)NCc1ccc(NC(=O)c2nc[nH]c2C(=O)Nc2cc(Br)ccc2F)cc1 returned TWEAK Fn14 block -32.5, FN deposition inh 8.2, TROY NFkB inh 1.7, LGR2 antag -4.0, XiGFP reactiv 0.1 and EWS-Fli inh 14.6.
COc1cccc(-c2nc3ccccc3s2)c1O was read as TWEAK Fn14 block 48.5, FN deposition inh 15.1, TROY NFkB inh 19.6, LGR2 antag 52.9*, XiGFP reactiv 0.2 and EWS-Fli inh -123.9.
O=C1CCCC2=C1C1(CCCC1)N=C(Nc1nc3ccccc3o1)N2 was read as TWEAK Fn14 block -0.4, FN deposition inh 12.3, TROY NFkB inh -23.4, LGR2 antag -3.3, XiGFP reactiv 0.0 and EWS-Fli inh -7.2.
